# Experimental data taken from ChEMBL document CHEMBL3351243, “Novel inhibitors of human histone deacetylases: design, synthesis and bioactivity of 3-alkenoylcoumarines” (Bioorg Med Chem Lett, 2014).
# Calls of active or inactive are those of the source. No cut-off for these calls is given here.
# Assays:
# K562 [1] = experiment: Antiproliferative activity against human K562 cells at 10 to 100 uM after 24 to 72 hrs; format: functional, cell-based
# How it was run: (§1)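 K-562 (chronic myeloid leukemia) and U-937 (histiocytic lymphoma) cells were exposed to the indicated compound concentrations. Proliferation and viability were scored separately at 24, 48 and 72 h. Data are mean ± SD of three independent cultures.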
# [2] = molecular target: T1, Histone deacetylase (Homo sapiens) (UniProt Q13547+O15379+Q9UBN7+Q92769+Q9UQL6+Q8WUI4+Q9BY41+Q96DB2+P56524+Q9UKV0+Q969S8); experiment: Increase in HDAC activity in human K562 cells nuclear extracts at 100 uM; format: cell-based
# How it was run: (§2)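 Total HDAC activity was measured in vitro on K-562 nuclear extracts with compound at 100 µM. Values are the mean percent change from two independent experiments.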
# U-937 [3] = experiment: Antiproliferative activity against human U937 cells at 10 to 100 uM after 72 hrs; format: functional, cell-based; how it was run: as §1
# U-937 [4] = experiment: Antiproliferative activity against human U937 cells at 10 to 100 uM after 24 to 48 hrs; format: functional, cell-based; how it was run: as §1
# K562 [5] = experiment: Cytotoxicity against human K562 cells assessed as reduction in cell viability at 10 to 100 uM after 24 to 72 hrs; format: functional, cell-based; how it was run: as §1
# PBMC = experiment: Cytotoxicity against human PBMC assessed as reduction in cell viability at 10 to 100 uM after 24 to 48 hrs
# [6] = molecular target: T1, Histone deacetylase (Homo sapiens); experiment: Inhibition of HDAC in human K562 cells nuclear extracts at 100 uM; format: cell-free; how it was run: as §2
# U-937 [7] = experiment: Antiproliferative activity against human U937 cells at 10 to 100 uM after 24 to 72 hrs; format: functional, cell-based; how it was run: as §1
# Histone deacetylase 1 = Histone deacetylase 1 (Homo sapiens, UniProt Q13547); experiment: Inhibition of HDAC1 (unknown origin)
# Chain of Histone deacetylase 1 (Q13547 whole entry): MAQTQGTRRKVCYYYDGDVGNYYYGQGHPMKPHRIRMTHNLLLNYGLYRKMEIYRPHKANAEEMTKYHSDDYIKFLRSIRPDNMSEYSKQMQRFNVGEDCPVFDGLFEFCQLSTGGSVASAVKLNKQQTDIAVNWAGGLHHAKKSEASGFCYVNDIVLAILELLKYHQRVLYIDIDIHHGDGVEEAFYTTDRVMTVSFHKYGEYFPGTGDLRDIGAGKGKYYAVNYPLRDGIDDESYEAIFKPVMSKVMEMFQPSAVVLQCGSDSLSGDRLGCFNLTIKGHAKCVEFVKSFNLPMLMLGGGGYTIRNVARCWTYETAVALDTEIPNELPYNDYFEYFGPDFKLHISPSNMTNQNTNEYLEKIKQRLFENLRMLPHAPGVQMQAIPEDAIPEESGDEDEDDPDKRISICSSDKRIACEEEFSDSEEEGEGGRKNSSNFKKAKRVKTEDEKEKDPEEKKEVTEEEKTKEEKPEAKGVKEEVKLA
# How it was run: (§3)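 Activity of individual HDAC isoenzymes (classes I, IIb and IV) was measured in vitro with compound. IC50 values come from two independent experiments.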
# Histone deacetylase 2 = Histone deacetylase 2 (Homo sapiens, UniProt Q92769); experiment: Inhibition of HDAC2 (unknown origin); how it was run: as §3
# Chain of Histone deacetylase 2 (Q92769 whole entry): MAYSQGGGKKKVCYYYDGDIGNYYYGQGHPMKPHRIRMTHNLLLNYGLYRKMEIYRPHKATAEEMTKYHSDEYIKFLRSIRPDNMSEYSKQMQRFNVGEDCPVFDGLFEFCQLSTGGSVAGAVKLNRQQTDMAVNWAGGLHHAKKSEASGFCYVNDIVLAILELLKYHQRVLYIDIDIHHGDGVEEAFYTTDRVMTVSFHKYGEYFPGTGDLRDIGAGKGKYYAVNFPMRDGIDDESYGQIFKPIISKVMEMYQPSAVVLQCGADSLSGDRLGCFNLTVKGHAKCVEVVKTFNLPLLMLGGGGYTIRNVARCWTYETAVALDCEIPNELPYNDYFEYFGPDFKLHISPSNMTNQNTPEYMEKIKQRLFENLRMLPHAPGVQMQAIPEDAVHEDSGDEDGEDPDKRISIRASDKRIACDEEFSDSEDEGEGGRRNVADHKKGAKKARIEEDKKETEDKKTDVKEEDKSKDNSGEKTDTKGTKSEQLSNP
# Histone deacetylase 3 = Histone deacetylase 3 (Homo sapiens, UniProt O15379); experiment: Inhibition of HDAC3 (unknown origin); how it was run: as §3
# Chain of Histone deacetylase 3 (O15379 whole entry): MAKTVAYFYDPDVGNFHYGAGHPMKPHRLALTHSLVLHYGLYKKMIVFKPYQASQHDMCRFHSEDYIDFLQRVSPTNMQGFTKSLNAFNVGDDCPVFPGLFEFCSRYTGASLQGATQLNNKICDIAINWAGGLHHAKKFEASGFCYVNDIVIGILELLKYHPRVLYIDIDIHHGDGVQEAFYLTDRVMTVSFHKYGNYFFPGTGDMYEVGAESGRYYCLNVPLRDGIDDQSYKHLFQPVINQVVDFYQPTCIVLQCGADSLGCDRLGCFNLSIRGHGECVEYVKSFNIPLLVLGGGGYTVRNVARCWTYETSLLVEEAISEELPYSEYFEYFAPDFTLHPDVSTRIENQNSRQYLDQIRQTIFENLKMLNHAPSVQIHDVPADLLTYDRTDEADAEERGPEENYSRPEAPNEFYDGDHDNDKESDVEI
# Histone deacetylase 8 = molecular target: T2, Histone deacetylase 8 (Homo sapiens, UniProt Q9BY41); experiment: Inhibition of HDAC8 (unknown origin); how it was run: as §3
# T2 sequence (Q9BY41 whole entry): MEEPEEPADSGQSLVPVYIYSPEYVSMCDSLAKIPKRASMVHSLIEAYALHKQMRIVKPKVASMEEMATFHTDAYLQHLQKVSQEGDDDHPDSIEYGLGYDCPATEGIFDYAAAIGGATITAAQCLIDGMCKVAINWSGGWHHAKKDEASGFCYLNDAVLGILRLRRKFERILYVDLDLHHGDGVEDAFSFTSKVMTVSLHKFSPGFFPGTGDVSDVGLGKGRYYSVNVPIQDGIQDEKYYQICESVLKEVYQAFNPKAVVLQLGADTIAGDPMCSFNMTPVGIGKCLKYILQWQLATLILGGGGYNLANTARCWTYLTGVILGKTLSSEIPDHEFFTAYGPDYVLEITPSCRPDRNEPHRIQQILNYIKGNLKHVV
# [8] = molecular target: T3, Protein deacetylase HDAC6 (Homo sapiens, UniProt Q9UBN7); experiment: Inhibition of HDAC6 (unknown origin); how it was run: as §3
# T3 sequence (Q9UBN7 whole entry): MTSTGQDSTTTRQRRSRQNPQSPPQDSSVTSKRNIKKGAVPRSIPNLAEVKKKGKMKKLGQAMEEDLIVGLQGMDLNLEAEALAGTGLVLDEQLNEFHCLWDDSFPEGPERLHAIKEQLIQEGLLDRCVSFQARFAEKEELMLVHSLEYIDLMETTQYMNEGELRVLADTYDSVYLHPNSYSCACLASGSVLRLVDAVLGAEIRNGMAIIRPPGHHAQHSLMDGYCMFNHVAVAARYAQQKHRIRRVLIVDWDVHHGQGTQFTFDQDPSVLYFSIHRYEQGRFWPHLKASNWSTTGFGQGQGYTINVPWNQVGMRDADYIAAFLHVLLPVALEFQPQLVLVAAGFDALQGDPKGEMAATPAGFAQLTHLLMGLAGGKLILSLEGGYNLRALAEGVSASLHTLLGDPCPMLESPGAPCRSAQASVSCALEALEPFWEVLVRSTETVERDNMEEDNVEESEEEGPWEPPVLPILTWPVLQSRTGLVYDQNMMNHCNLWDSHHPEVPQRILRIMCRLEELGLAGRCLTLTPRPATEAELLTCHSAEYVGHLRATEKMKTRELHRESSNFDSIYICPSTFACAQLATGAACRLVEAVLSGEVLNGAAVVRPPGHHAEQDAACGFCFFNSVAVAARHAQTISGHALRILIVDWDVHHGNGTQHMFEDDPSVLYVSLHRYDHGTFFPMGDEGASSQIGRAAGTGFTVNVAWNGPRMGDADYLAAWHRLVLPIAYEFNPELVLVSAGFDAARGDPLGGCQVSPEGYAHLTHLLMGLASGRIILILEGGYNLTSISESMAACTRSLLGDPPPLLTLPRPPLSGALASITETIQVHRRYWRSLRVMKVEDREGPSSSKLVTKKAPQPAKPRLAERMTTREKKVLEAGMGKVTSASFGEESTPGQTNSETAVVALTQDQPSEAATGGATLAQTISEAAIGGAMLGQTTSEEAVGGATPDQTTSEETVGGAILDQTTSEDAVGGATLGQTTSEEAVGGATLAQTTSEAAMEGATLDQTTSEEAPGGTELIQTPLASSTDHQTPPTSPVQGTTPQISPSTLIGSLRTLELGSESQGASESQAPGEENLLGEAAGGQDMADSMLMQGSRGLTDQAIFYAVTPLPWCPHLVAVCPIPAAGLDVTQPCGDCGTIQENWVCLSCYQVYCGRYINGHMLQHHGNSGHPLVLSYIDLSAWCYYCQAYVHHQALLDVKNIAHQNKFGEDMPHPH
# [9] = molecular target: T4, Polyamine deacetylase HDAC10 (Homo sapiens, UniProt Q969S8); experiment: Inhibition of HDAC10 (unknown origin); how it was run: as §3
# T4 sequence (Q969S8 whole entry): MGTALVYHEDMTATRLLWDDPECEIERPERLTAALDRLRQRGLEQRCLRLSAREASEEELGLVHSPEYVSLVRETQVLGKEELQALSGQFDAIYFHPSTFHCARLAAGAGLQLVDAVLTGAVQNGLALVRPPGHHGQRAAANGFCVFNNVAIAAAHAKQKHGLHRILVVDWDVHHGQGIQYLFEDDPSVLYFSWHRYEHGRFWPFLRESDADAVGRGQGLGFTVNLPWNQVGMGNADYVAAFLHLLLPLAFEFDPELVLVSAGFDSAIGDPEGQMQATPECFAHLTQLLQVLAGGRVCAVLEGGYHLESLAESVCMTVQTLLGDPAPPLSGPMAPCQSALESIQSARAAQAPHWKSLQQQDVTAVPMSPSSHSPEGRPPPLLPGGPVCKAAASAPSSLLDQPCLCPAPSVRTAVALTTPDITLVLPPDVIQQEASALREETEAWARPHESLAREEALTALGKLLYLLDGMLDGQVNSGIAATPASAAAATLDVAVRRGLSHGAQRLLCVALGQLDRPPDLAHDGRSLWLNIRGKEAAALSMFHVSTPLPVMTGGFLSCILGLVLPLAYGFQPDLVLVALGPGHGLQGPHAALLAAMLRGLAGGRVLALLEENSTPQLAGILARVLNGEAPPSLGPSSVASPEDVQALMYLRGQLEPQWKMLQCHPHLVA
# Histone deacetylase 11 = molecular target: T5, Histone deacetylase 11 (Homo sapiens, UniProt Q96DB2); experiment: Inhibition of HDAC11 (unknown origin); how it was run: as §3
# T5 sequence (Q96DB2 whole entry): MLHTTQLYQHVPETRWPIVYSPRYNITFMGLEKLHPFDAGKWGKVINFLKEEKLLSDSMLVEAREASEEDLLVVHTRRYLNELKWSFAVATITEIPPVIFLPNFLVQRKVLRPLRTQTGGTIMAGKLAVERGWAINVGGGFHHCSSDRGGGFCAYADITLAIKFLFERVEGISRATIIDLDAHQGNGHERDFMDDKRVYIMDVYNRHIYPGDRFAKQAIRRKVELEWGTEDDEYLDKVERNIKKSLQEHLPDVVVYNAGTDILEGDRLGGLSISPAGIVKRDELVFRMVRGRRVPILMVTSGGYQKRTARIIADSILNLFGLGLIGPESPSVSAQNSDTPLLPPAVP
# U-937 [10] = experiment: Cytotoxicity against human U937 cells assessed as reduction in cell viability at 10 to 100 uM after 24 to 72 hrs; format: functional, cell-based; how it was run: as §1
Structure (SMILES),inhibition (K562 [1]),Activity (PBMC),inhibition [6],inhibition (U-937 [7]),also measured
"COc1ccc(/C=C/C=O)cc1OC [3,4-DIMETHOXY CINNAMALDEHYDE]",inactive,Non-toxic,,,Activity [2]: 80%; inhibition (U-937 [3]): Active; inhibition (U-937 [4]): inactive; Activity (K562 [5]): inactive
COc1ccc2cc(C(=O)/C=C/C=C/c3ccc(O)c(OC)c3)c(=O)oc2c1,,,< 10%,,
O=C(/C=C/c1ccccc1)c1cc2ccccc2oc1=O,,,< 10%,,
COc1ccc2cc(C(=O)/C=C/c3ccc(OC)c(OC)c3)c(=O)oc2c1,,,< 10%,,
O=C(/C=C/C=C/c1ccccc1)c1cc2ccccc2oc1=O,,,< 10%,,
COc1ccc(/C=C/C=C/C(=O)c2cc3ccc(OC)cc3oc2=O)cc1,Active,Non-toxic,30%,Active,
COc1ccc2cc(C(C)=O)c(=O)oc2c1,inactive,Non-toxic,20%,,inhibition (U-937 [3]): Active; inhibition (U-937 [4]): inactive; Activity (K562 [5]): inactive
COc1ccc(/C=C/C(=O)c2cc3ccc(OC)cc3oc2=O)cc1,,,< 10%,,
COc1ccc2cc(C(=O)/C=C/C=C/c3ccc(OC)c(OC)c3)c(=O)oc2c1,Active,Non-toxic,50%,Active,IC50 (Histone deacetylase 1): 59 µM; IC50 (Histone deacetylase 2): 33 µM; IC50 (Histone deacetylase 3): 12 µM; IC50 (Histone deacetylase 8): 28 µM; IC50 [8]: 32 µM; IC50 [9]: 85 µM; IC50 (Histone deacetylase 11): 74 µM
COc1ccc(/C=C/C(=O)c2cc(=O)oc3cc(OC)ccc23)cc1,Active,Non-toxic,20%,Active,inhibition (U-937 [10]): Active
